Test results reported in ChEMBL document CHEMBL4706672 (J Med Chem, 2021).
Activity calls are given as the source filed them. No cut-off for these calls is given here.

Columns and labels:
[1] = test system: G1 to S phase transition protein 1 homolog GSPT1 (Homo sapiens); assay: Protac activity at CRBN/STAT3 in human BxPC-3 cells assessed as effect on GSPT1 protein expression level at 1 to 10 uM incubated for 16 hrs by western blot analysis; conditions: dose 1-10 µM
[2] = biological target: Protein cereblon/Signal transducer and activator of transcription 1-alpha/beta (Homo sapiens) (UniProt P42224+Q96SW2); assay: Protac activity at CRBN/STAT1 in human OVCAR-3 cells assessed as decrease in STAT1 expression levels at 2 to 20 uM after 12 hrs by western blot analysis; format: cell-based; conditions: dose 2-20 µM
[3] = biological target: T1, Protein cereblon/Signal transducer and activator of transcription 3 (Homo sapiens, UniProt P40763+Q96SW2); assay: Protac activity at CRBN/STAT3 in human BxPC-3 cells assessed as decrease in STAT3 expression level after 12 hrs by western blot analysis; format: cell-based
[4] = biological target: T1, Protein cereblon/Signal transducer and activator of transcription 3; assay: Protac activity at CRBN/STAT3 in human BxPC-3 cells assessed as induction of STAT3 degradation at 1 to 5 uM after 12 hrs in presence of proteasome inhibitor bortezomib by western blot analysis; format: cell-based; conditions: dose 1-5 µM
BXPC-3 [5] = assay: Reduction in NQO1 levels in human BxPC-3 cells at 1 to 10 uM incubated for 16 hrs by western blot analysis; format: functional, cell-based; conditions: dose 1-10 µM
Outline: (§1)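 BxPC-3 cells seeded at 500 × 10^3 per well in 6-well plates, treated 16 h. Sonication lysis at 4 °C in Tris/NaCl/Triton/SDS buffer pH 7.4 with protease and phosphatase inhibitors, BCA protein assay, SDS-PAGE, PVDF transfer. Probed for STAT3, pSTAT3 and NQO1 with GAPDH loading control; fluorescent secondary detection.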

MIA PaCa-2 = assay: Antiproliferative activity against human MIA PaCa-2 cells assessed as reduction in cell viability incubated for 3 days by MTT assay; format: functional, cell-based; conditions: MIA PaCa-2, 72 h
Outline: (§2)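 MTT assay. Cells were seeded at 3000–6000/well and incubated overnight, then exposed to compound or DMSO vehicle for 3 days in RPMI-1640 or DMEM with 10% FBS at 37 °C, 5% CO2. MTT (3 mg/ml) was added for 3 h at 37 °C, formazan was dissolved in DMSO and absorbance read at 570 nm. IC50 from three independent experiments, mean ± SD.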

[6] = Selectivity index, ratio of IC50 for antiproliferative activity against STAT3 knockout human OVCAR-3 cells to IC50 for wild type human OVCAR-3 cells; format: functional
[7] = biological target: T1, Protein cereblon/Signal transducer and activator of transcription 3; assay: Protac activity at CRBN/STAT3 in human OVCAR-3 cells assessed as decrease in STAT3 phosphorylation at 2 to 20 uM after 6 hrs by western blot analysis; format: cell-based; conditions: dose 2-20 µM
[8] = biological target: T1, Protein cereblon/Signal transducer and activator of transcription 3; assay: Protac activity at CRBN/STAT3 in human OVCAR-3 cells assessed as depletion of STAT3 at 2 to 20 uM after 12 hrs by western blot analysis; format: cell-based; conditions: dose 2-20 µM
[9] = biological target: T1, Protein cereblon/Signal transducer and activator of transcription 3; assay: Protac activity at CRBN/STAT3 in human OVCAR-3 cells assessed as induction of STAT3 degradation at 1 to 20 uM incubated for 12 hrs in presence of competitive CRBN ligand pomalidomide by western blot analysis; format: cell-based; conditions: dose 1-20 µM
BXPC-3 [10] = assay: Antiproliferative activity against human BxPC-3 cells assessed as reduction in cell viability incubated for 3 days by MTT assay; format: functional, cell-based; conditions: BXPC-3, 72 h
OVCAR-3 = assay: Antiproliferative activity against human OVCAR-3 cells assessed as reduction in cell viability incubated for 3 days by MTT assay; format: functional, cell-based; conditions: OVCAR-3, 72 h
Outline: as §2

[11] = biological target: T1, Protein cereblon/Signal transducer and activator of transcription 3; assay: Protac activity at CRBN/STAT3 in human OVCAR-3 cells assessed as decrease in STAT3 expression at 2 to 10 uM incubated for 24 hrs in presence of proteasome inhibitor MG132 by western blot analysis; format: cell-based; conditions: dose 2-10 µM
HEK293 = assay: Antiproliferative activity against human HEK293 cells assessed as reduction in cell viability incubated for 24 hrs by MTT assay; format: functional, cell-based; conditions: HEK293, 24 h
Outline: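 HEK-293 cells were treated with compound for 24 h, in parallel with the luciferase reporter assay. Viability was read by MTT absorbance at 570 nm, and IC50 was taken from three independent experiments.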

[12] = biological target: Signal transducer and activator of transcription 3 (Homo sapiens) (UniProt P40763); assay: Inhibition of STAT3 phosphorylation in human BxPC-3 cells at 5 uM after 16 hrs by western blot analysis; format: cell-based
Outline: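 Cells were seeded in 6-well plates (BxPC-3 500 × 10^3, MIA PaCa-2 200 × 10^3 cells/well) and exposed to compound for 16 h. Lysis was at 4 °C by sonication in Tris/NaCl/Triton/SDS buffer, pH 7.4, with protease and phosphatase inhibitors. Lysates were run on SDS-PAGE, transferred to PVDF and probed for STAT3, pSTAT3 and NQO1 with GAPDH as loading control. Immunoblots were imaged on an Odyssey system.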

[13] = biological target: T1, Protein cereblon/Signal transducer and activator of transcription 3; assay: Protac activity at CRBN/STAT3 in human BxPC-3 cells assessed as effect on STAT3 expression level at 0.1 to 5 uM incubated for 16 hrs by western blot analysis; format: cell-based; conditions: dose 0.1-5 µM
Outline: as §1

Row | SMILES | IC50 (MIA PaCa-2) [µM] | IC50 (BXPC-3 [10]) [µM] | IC50 (HEK293) [µM] | further results
1 | O=C1CCC(N2C(=O)c3cccc(NCCOCCOCCNC(=O)c4cc5c(o4)C(=O)c4ccccc4C5=O)c3C2=O)C(=O)N1 (stereo not drawn) | 1.3 | 4.3 |  | Activity [1]: inactive; Activity [2]: Active; DC50 [3]: 7.8 µM; Activity [4]: Active; Activity (BXPC-3 [5]): Active; Ratio IC50 [6]: >6; Activity [7]: Active; Activity [8]: Active; Activity [9]: Active; IC50 (OVCAR-3): 0.3 µM; Activity [11]: Active
2 | O=C1CCC(N2C(=O)c3cccc(OCCOCCOCCNC(=O)c4cc5c(o4)C(=O)c4ccccc4C5=O)c3C2=O)C(=O)N1 (stereo not drawn) | 3.8 | 8.2 |  | 
3 | O=C1CCC(N2C(=O)c3cccc(NCCCNC(=O)c4cc5c(o4)C(=O)c4ccccc4C5=O)c3C2=O)C(=O)N1 (stereo not drawn) | 2.7 | 3.5 |  | 
4 | Nc1cccc2c1C(=O)N(C1CCC(=O)NC1=O)C2=O (stereo not drawn) [POMALIDOMIDE] | > 30 | > 30 |  | 
5 | O=C1CCC(N2C(=O)c3ccc(NCCOCCOCCNC(=O)c4cc5c(o4)C(=O)c4ccccc4C5=O)cc3C2=O)C(=O)N1 (stereo not drawn) |  |  | > 10 | 
6 | O=C1CCC(N2C(=O)c3cccc(NCCOCCOCCOCCOCCOCCOCCNC(=O)c4cc5c(o4)C(=O)c4ccccc4C5=O)c3C2=O)C(=O)N1 (stereo not drawn) | 5 | 7.5 | 10.8 | 
7 | O=C1CCC(N2C(=O)c3cccc(NCCCCCNC(=O)c4cc5c(o4)C(=O)c4ccccc4C5=O)c3C2=O)C(=O)N1 (stereo not drawn) | 1.8 | 3.2 | > 10 | 
8 | O=C(COc1cccc2c1C(=O)N(C1CCC(=O)NC1=O)C2=O)NCCOCCOCCOCCNC(=O)c1cc2c(o1)C(=O)c1ccccc1C2=O (stereo not drawn) | 3.7 | 6 |  | 
9 | CN1C(=O)CCC(N2C(=O)c3cccc(NCCCCCC4CCN(CCNC(=O)c5cc6c(o5)C(=O)c5ccccc5C6=O)CC4)c3C2=O)C1=O (stereo not drawn) | 2.7 | 3.4 | > 30 | inhibition [12]: Active; Activity [13]: inactive
10 | O=C(COc1cccc2c1C(=O)N(C1CCC(=O)NC1=O)C2=O)NCCOCCOCCNC(=O)c1cc2c(o1)C(=O)c1ccccc1C2=O (stereo not drawn) | 16.7 | 20.4 |  | 
11 | O=C1CCC(N2Cc3c(NCCOCCOCCNC(=O)c4cc5c(o4)C(=O)c4ccccc4C5=O)cccc3C2=O)C(=O)N1 (stereo not drawn) | 13.7 |  | > 30 | 
12 | O=C1CCC(N2C(=O)c3cccc(NCCCCNC(=O)c4cc5c(o4)C(=O)c4ccccc4C5=O)c3C2=O)C(=O)N1 (stereo not drawn) | 1.6 | 4.1 |  | 
13 | O=C1CCC(N2C(=O)c3cccc(NCCCC4CCN(CCNC(=O)c5cc6c(o5)C(=O)c5ccccc5C6=O)CC4)c3C2=O)C(=O)N1 (stereo not drawn) |  | 0.6 |  | 
14 | O=C1CCC(N2C(=O)c3cccc(OCCCCNC(=O)c4cc5c(o4)C(=O)c4ccccc4C5=O)c3C2=O)C(=O)N1 (stereo not drawn) | 2 | 4.2 | > 10 | 
